Test results taken from publication PMC6125788 (Molecular pharmaceutics, 2018).

Legend:
A375 cells [1] = test: Cellular uptake by flow cytometry in A375 cells; format: cell-based, human; details: free cRGDfK 10 μM
Outline: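 A375 cells grown in DMEM with 10% FBS and 1% penicillin/streptomycin at 37 °C, 5% CO2. Cells were exposed to untargeted or RGD-targeted PEG-IR700 conjugate for 4 h, with or without free cRGDfK (10 μM). They were then trypsinized to single cells, and cell-associated fluorescence was read by flow cytometry.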

A375 cells [2] = test: Phototoxicity and dark toxicity, Alamar Blue assay; format: cell-based, human; details: no irradiation, up to 1000 nM of IR700 equiv.
Outline: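 A375 cells were incubated overnight at 37 °C with free IR700 or PEG-IR700 conjugates at increasing concentrations (IR700 equiv.). Cells were then washed with fresh medium and kept unirradiated, as dark controls for the 660 nm photo-irradiation arm. Viability was measured 24 h later by Alamar Blue (4 h, fluorescence Ex 540/Em 590 nm); N = 4.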

Compound | effect of free peptide on uptake of RGD-8PEG-IR700 (A375 cells [1]) | cytotoxicity in dark (A375 cells [2])
N=C(N)NCCC[C@@H]1NC(=O)[C@H](CCCCN)NC(=O)[C@@H](Cc2ccccc2)NC(=O)[C@H](CC(=O)O)NC(=O)CNC1=O [cRGDfK] | dramatically reduce the uptake | 
C[Si](C)(CCC[N+](CCCS(=O)(=O)[O-])(CCCS(=O)(=O)[O-])CCCS(=O)(=O)[O-])O[Si]1(O[Si](C)(C)CCC[N+](CCCS(=O)(=O)[O-])(CCCS(=O)(=O)[O-])CCCS(=O)(=O)[O-])n2c3c4ccccc4c2N=C2N=C(N=c4c5ccccc5c(n41)=NC1=NC(=N3)c3ccccc31)c1cccc(OCCCOC(=O)NCCCCCC(=O)ON3C(=O)CCC3=O)c12.[Na+].[Na+].[Na+].[Na+] (centres unmarked) [IR700, IRDye 700DX] |  | no dark toxicity
